Data reported in article PMC8341878 (RSC Chemical Biology, 2020).
≈ marks a conversion by molar mass, not a printed value. Where “and” joins values, the source holds several entries; their conditions need not be identical. Identical values can stand only once. Peptide text beside a SMILES is read from it.

Experiments:
Mycobacterium smegmatis = settings: cited from earlier work
E. coli D22 strain = assay: Microdilution broth assay; format: cell-based, Escherichia coli
In short: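 E. coli D22 was grown in Mueller Hinton broth to OD600 0.6–0.8, then diluted so wells held about 2 to 5 × 10^5 cfu per mL with serially diluted peptide in MH broth. Plates were read at 620 nm after 18–24 h at 37 °C. MIC was the lowest concentration with no turbidity increase. For MBC, wells were plated on LB agar; ≥99.9% kill versus inoculum. Duplicates, ≥2 independent experiments.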

[1] = biological target: ^EcSC (E. coli sliding clamp, DnaN) (Escherichia coli, UniProt P0A988); assay: ITC, peptide interaction with E. coli sliding clamp; format: binding
Sequence of ^EcSC (E. coli sliding clamp, DnaN) (P0A988 whole entry): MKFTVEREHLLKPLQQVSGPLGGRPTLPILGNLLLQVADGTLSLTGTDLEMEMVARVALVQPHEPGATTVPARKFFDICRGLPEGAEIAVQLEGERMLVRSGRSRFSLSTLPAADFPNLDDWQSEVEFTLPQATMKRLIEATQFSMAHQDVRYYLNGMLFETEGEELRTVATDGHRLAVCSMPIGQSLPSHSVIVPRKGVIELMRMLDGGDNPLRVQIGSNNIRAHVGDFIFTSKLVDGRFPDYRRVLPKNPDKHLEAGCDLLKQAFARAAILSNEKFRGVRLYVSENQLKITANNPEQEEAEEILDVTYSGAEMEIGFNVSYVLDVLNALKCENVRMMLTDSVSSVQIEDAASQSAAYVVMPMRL
In short: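 Recombinant His-tagged E. coli DnaN was expressed in BL21(DE3) pLys (IPTG 0.1 mM, 28 °C overnight), purified by Ni-NTA then Source Q, and exchanged into 10 mM Hepes pH 7.4, 0.15 M NaCl, 3 mM EDTA. Peptide (100 to 400 μM) was injected stepwise into 20 or 30 μM clamp at 30 °C. Peptide-into-buffer controls were subtracted. Each titration was run at least twice; mean ± sd.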

[2] = E. coli D22, decrease of at least 99.9% of cell viability vs inoculum, minimum of 2 independent biological replicates

| Compound | MBC (E. coli D22 strain; [2]) [µg/mL] | MBC (E. coli D22 strain; Escherichia coli, D22STRAIN) [µg/mL] | MIC (E. coli D22 strain; Escherichia coli, D22STRAIN) | also measured |
| --- | --- | --- | --- | --- |
| griselimycin | – | – | – | frequency of resistance (Mycobacterium smegmatis): 5 × 10^−10 |
| CC[C@H](C)[C@H](NC(=O)[C@@H]1CCCN1C(=O)[C@H](CCCNC(=N)N)NC(=O)[C@@H]1CCCN1C(=O)[C@@H]1CCCN1C(=O)[C@@H](NC(=O)[C@@H]1CCCN1C(=O)[C@H](CCCNC(=N)N)NC(=O)[C@@H]1CCCN1C(=O)[C@H](CC(C)C)NC(=O)[C@H](Cc1ccc(O)cc1)NC(=O)[C@H](CO)NC(=O)CNC(=O)[C@H](CCCCN)NC(=O)[C@H](CC(=O)O)NC(=O)[C@@H](N)C(C)C)[C@@H](C)O)C(=O)N[C@@H](Cc1ccc(O)cc1)C(=O)N[C@@H](CC(N)=O)C(=O)N[C@@H](CCCNC(=N)N)C(=O)N[C@@H](CC(N)=O)C(=O)NCC(=O)N1CCC[C@H]1C(=O)N[C@@H](CCCNC(=N)N)C(=O)N[C@@H](CCC(N)=O)C(=O)N[C@@H](CC1CCCCC1)C(=O)N[C@@H](CC(=O)O)C(=O)N[C@@H](CC(C)C)C(=O)N[C@@H](Cc1ccccc1)C(=O)O [Py-P7] (HELM PEPTIDE1{V.D.K.G.S.Y.L.P.R.P.T.P.P.R.P.I.Y.N.R.N.G.P.R.Q.[Cha].D.L.F}$$$$V2.0) | 8 (≈ 2.42 µM) | – | – | – |
| CC[C@H](C)[C@H](NC(=O)[C@@H](CCCNC(=N)N)NC(=O)[C@H](CCCNC(=N)N)NC(=O)[C@@H]1CCCN1C(=O)[C@@H]1CCCN1C(=O)[C@H](CCCNC(=N)N)NC(=O)[C@@H]1CCCN1C(=O)[C@H](CCCNC(=N)N)NC(=O)[C@@H]1CCCN1C(=O)[C@H](CC(C)C)NC(=O)[C@H](Cc1ccc(O)cc1)NC(=O)[C@@H]1CCCN1C(=O)[C@@H]1CCCN1C(=O)[C@H](CCCCN)NC(=O)[C@H](CC(=O)O)NC(=O)[C@@H](N)C(C)C)C(=O)N[C@@H](Cc1ccc(O)cc1)C(=O)N[C@@H](CC(N)=O)C(=O)N[C@H](CCCNC(=N)N)C(=O)N[C@@H](CC(N)=O)C(=O)NCC(=O)N1CCC[C@H]1C(=O)N[C@@H](CCCNC(=N)N)C(=O)N[C@@H](CCC(N)=O)C(=O)N[C@@H](CC1CCCCC1)C(=O)N[C@@H](CC(=O)O)C(=O)N[C@@H](CC(C)C)C(=O)N[C@@H](Cc1ccccc1)C(=O)O [Onc112-P7] (HELM PEPTIDE1{V.D.K.P.P.Y.L.P.R.P.R.P.P.R.[dR].I.Y.N.[dR].N.G.P.R.Q.[Cha].D.L.F}$$$$V2.0) | 2 (≈ 0.576 µM) | – | – | Kd ([1]; SD): 200 ± 0.1 nM |
| CN(C)[C@@H]1C(O)=C(C(N)=O)C(=O)[C@@]2(O)C(O)=C3C(=O)c4c(O)cccc4[C@@](C)(O)[C@H]3C[C@@H]12 [Tetracycline] | – | 0.5 (≈ 1.13 µM) | 0.56 µM to 1.12 µM and 0.25 µg/mL to 0.5 µg/mL | – |
| CC[C@H](C)[C@H](NC(=O)[C@@H](CCCNC(=N)N)NC(=O)[C@H](CCCNC(=N)N)NC(=O)[C@@H]1CCCN1C(=O)[C@@H]1CCCN1C(=O)[C@H](CCCNC(=N)N)NC(=O)[C@@H]1CCCN1C(=O)[C@H](CCCNC(=N)N)NC(=O)[C@@H]1CCCN1C(=O)[C@H](CC(C)C)NC(=O)[C@H](Cc1ccc(O)cc1)NC(=O)[C@@H]1CCCN1C(=O)[C@@H]1CCCN1C(=O)[C@H](CCCCN)NC(=O)[C@H](CC(=O)O)NC(=O)[C@@H](N)C(C)C)C(=O)N[C@@H](Cc1ccc(O)cc1)C(=O)N[C@@H](CC(N)=O)C(=O)N[C@H](CCCNC(=N)N)C(N)=O [Onc112] (HELM PEPTIDE1{V.D.K.P.P.Y.L.P.R.P.R.P.P.R.[dR].I.Y.N.[dR].[am]}$$$$V2.0) | 1 (≈ 0.418 µM) | – | – | K D ([1]; ITC at 30 °C, R1 buffer 10 mM Hepes pH 7.4, 0.15 M NaCl, 3 mM EDTA, peptide 100-400 μM into SC 20 or 30 μM, means ± sd of at least 2 independent experiments, ni = no specific interaction): ni |
| CC1(C)S[C@@H]2[C@H](NC(=O)[C@H](N)c3ccccc3)C(=O)N2[C@H]1C(=O)O [Ampicillin] | – | 16 (≈ 45.8 µM) | 22.9 µM to 45.8 µM and 8 µg/mL to 16 µg/mL | – |
